Reference: PMC6607395 (Molecular Pharmaceutics, 2019)

Assays:
[1] = biological target: human TTR (Homo sapiens, UniProt P02766); assay: Fluorescence polarization; assay type: binding
[2] = biological target: TTR in human serum (Homo sapiens, UniProt P02766); assay: Fluorescent probe exclusion; assay type: binding; settings: for TTR occupancy: 10 μM ligand, human serum (TTR ∼5 μM), after 3 h relative to probe alone
[3] = biological target: rhPSMA (Homo sapiens, UniProt Q04609); assay: PSMA enzyme inhibition assay; assay type: biochemical
[4] = test system: DU145 (PSMA−) tumors; assay: In vivo imaging and biodistribution, DU145 xenograft; set-up: species or system mouse; settings: DU145 model, 17 nmol/kg tail vein, 1–72 h
[5] = Pharmacokinetic profile in rats; settings: rat; for presence in plasma over time: single IV 0.1 μmol/kg
[6] = test system: LNCaP (PSMA+) tumors; assay: In vivo imaging and biodistribution, LNCaP xenograft; set-up: species or system mouse; settings: for ex vivo tissue biodistribution: 72 h postinjection, 17 nmol/kg; for whole body fluorescence signal over time: LNCaP model, 17 nmol/kg tail vein, 1–72 h
Procedure, shortened: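 Male athymic nu/nu mice (5 weeks old) carried subcutaneous LNCaP (5 × 10^6 cells) or DU145 (1 × 10^6 cells) flank tumours in 1:1 HBSS/Matrigel, grown to 100–150 mm3. Each received one tail-vein injection of 17 nmol/kg in 1% DMSO/99% saline (n = 3). Whole-body imaging ran at 1, 4, 24, 48 and 72 h (ex 685, em 800 nm). At 72 h, tumours, liver, kidney, heart and blood were excised, rinsed, weighed and imaged ex vivo, and mean AFU/mg was calculated.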

[7] = biological target: Cathepsin B from human liver (Homo sapiens, UniProt P07858); assay: MMAE release following cathepsin B cleavage; assay type: in vitro ADME; settings: 20 μM compound, cathepsin B 100 nM, pH 5.5, 37 °C, within 15 min
Procedure, shortened: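 Human liver cathepsin B was activated for 15 min at ambient temperature in 25 mM sodium acetate, 1 mM EDTA and 9.2 mM DTT, pH 5.5. It was then used at 100 nM with 20 μM substrate in 25 mM sodium acetate/1 mM EDTA, pH 5.5, at 37 °C. Aliquots taken at 0, 15, 30 min, 1 h and 2 h were quenched in acidified acetonitrile–water, chilled and centrifuged. Free MMAE was quantified by HPLC-UV at 210 nm, and its identity was confirmed by LC–MS/MS.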

Chain of rhPSMA (Q04609 whole entry): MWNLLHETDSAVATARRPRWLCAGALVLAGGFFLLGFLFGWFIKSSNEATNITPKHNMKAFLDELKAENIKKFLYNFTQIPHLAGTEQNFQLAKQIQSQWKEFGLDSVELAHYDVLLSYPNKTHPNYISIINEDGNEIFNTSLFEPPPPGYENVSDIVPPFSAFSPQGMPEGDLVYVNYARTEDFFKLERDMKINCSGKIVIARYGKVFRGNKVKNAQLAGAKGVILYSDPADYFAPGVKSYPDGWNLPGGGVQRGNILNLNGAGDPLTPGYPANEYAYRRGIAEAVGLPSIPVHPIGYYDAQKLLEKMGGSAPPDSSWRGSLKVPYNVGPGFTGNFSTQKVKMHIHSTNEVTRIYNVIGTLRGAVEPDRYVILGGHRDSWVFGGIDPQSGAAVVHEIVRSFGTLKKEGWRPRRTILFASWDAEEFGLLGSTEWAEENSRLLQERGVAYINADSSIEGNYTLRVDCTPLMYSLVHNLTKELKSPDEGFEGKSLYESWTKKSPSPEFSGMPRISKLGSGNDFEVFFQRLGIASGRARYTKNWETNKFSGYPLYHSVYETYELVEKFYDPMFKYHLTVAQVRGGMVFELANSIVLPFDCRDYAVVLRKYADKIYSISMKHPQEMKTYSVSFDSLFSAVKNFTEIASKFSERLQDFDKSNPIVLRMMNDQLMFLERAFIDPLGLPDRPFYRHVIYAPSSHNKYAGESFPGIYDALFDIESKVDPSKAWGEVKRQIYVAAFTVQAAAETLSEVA

SMILES: Cc1n[nH]c(C)c1CCCOc1cc(OCCCCCCNCCOCCn2cc(C[C@H](NC(=O)CCCCC[N+]3=C(C=CC4=CC(=CC=C5N(C)c6ccc(S(=O)(=O)O)cc6C5(C)C)CCC4)C(C)(C)c4cc(S(=O)(=O)[O-])ccc43)C(=O)NCCCCCC(=O)NCCCC[C@H](NC(=O)N[C@@H](CCC(=O)O)C(=O)O)C(=O)O)nn2)cc(C(=O)O)c1 [TFM1]
- Kd [1]: 0.374 µM
- TTR occupancy [2]: 57.6 ± 1.9%
- Ki ([3]; Ki on PSMA in the presence of TTR, 1 μM TTR): 0.0338 µM
- Ki ([3]; Ki on PSMA, absence of TTR): 0.0328 µM
- whole body fluorescence signal over time [4]: maintained a very high fluorescence signal at 4 h and the signal was maintained for up to 48 h postinjection
- fold higher MRT compared to BFM1 ([5]; IV 0.1 μmol/kg): ~16 fold
- fold increase in t1/2 compared to BFM1 ([5]; IV 0.1 μmol/kg): ~6.6 fold
- presence in plasma over time [5]: still present even after 24 h
- ex vivo tissue biodistribution [6]: accumulated predominantly in PSMA expressing LNCaP tumors, with no substantial fluorescence activity in other tissues except kidneys
- whole body fluorescence signal over time [6]: maintained a very high fluorescence signal at 4 h and the signal was maintained for up to 48 h postinjection
- fold enhanced uptake in LNCaP compared to BFM1 ([6]; excised tumors, 72 h): ~3 fold
- fold higher fluorescent signal in LNCaP compared to DU145 tumors ([6]; excised tumors, 72 h): ~7 fold

SMILES: CC[C@H](C)[C@@H]([C@@H](CC(=O)N1CCC[C@H]1[C@H](OC)[C@@H](C)C(=O)N[C@H](C)[C@@H](O)c1ccccc1)OC)N(C)C(=O)[C@@H](NC(=O)[C@H](C(C)C)N(C)C(=O)OCc1ccc(NC(=O)[C@H](CCCNC(N)=O)NC(=O)[C@@H](NC(=O)CCCCCN2C(=O)CC(SCCC(=O)N[C@@H](Cc3cn(CCOCCNCCCCCCOc4cc(OCCCc5c(C)n[nH]c5C)cc(C(=O)O)c4)nn3)C(=O)NCCCCCC(=O)NCCCC[C@H](NC(=O)N[C@@H](CCC(=O)O)C(=O)O)C(=O)O)C2=O)C(C)C)cc1)C(C)C (stereo partly shown) [TFM2]
- MMAE release [7]: 98%

SMILES: Cc1n[nH]c(C)c1CCCOc1cc(OCCCCCCN)cc(C(=O)O)c1 [ligand 2]
- Kd [1]: 0.0489 µM
- receptor occupancy at 10 µM ([2]; read-out: TTR occupancy): 80.4 ± 0.7%

SMILES: C#CC[C@H](NC(=O)CCCCC[N+]1=C(C=CC2=CC(=CC=C3N(C)c4ccc(S(=O)(=O)O)cc4C3(C)C)CCC2)C(C)(C)c2cc(S(=O)(=O)[O-])ccc21)C(=O)NCCCCCC(=O)NCCCC[C@H](NC(=O)N[C@@H](CCC(=O)O)C(=O)O)C(=O)O [BFM1]
- Ki ([3]; Ki on PSMA, absence of TTR): 0.0207 µM
- whole body fluorescence signal over time [4]: significantly reduced at 4 h postinjection and reduced to the background level at 24 h
- presence in plasma over time [5]: no measurable amount of BFM1 after 4 h
- ex vivo tissue biodistribution [6]: accumulated predominantly in PSMA expressing LNCaP tumors, with no substantial fluorescence activity in other tissues except kidneys
- whole body fluorescence signal over time [6]: significantly reduced at 4 h postinjection and reduced to the background level at 24 h

SMILES: C#CCC(N)C(=O)NCCCCCC(=O)NCCCCC(NC(=O)NC(CCC(=O)O)C(=O)O)C(=O)O (stereo not shown) [ligand 22]
- Ki ([3]; Ki on PSMA, absence of TTR): 0.0095 µM

SMILES: O=C(O)c1ccc2nc(-c3cc(Cl)cc(Cl)c3)oc2c1 [tafamidis, reference compound]
- TTR occupancy [2]: 50.8 ± 2.0%
